In general, IC50 refers to the point on the concentration scale where inhibition reaches its midpoint.

“Also recorded” adds a separate entry of the source.

Data set [1] relates to CBMCs co-cultured with NHLFs. Description: CBMC:NHLF co-culture, fibroblast-mediated MC survival and fibroblast numbers. The format is cell-based, human. The note with it: 10 nM, day 14. The gist of the method: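 CBMCs and normal human lung fibroblasts were cultured alone or co-cultured at 1:1 for up to 21 days. Media lacked SCF and IL-6 and held test compound, DMSO vehicle, anti-SCF (67 nM) or goat IgG isotype (67 nM). At each time point, viability dye plus anti-ckit APC staining; viable ckit+ (MC) and ckit− (fibroblast) cells counted in a fixed volume by flow cytometry. Day-14 % inhibition vs isotype/vehicle; 3 experiments, 2 MC donors.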

Data set [2] deals with ckit (Homo sapiens, UniProt P10721). The experiment in a line: rhSCF-mediated ckit phosphorylation in CBMCs. It counts as cell-based. The note with it: 4 nM rhSCF, 10 min stimulation.
For data set [3], the system named is CCL2 release from CBMCs. Description: rhSCF-induced CCL2 release from MCs. The note with it: Homo sapiens, 72 h, read-out: IC50, inhibition of CCL2 release. The format is cell-based. The procedure, abridged: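 CBMCs stimulated 3 days with 4 nM rhSCF together with test compound, DMSO vehicle, anti-SCF pAb (positive control) or goat IgG isotype. CCL2 in culture supernatants quantified by MesoScale Discovery electrochemiluminescence. Mean (SE) of 3 separate experiments.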

Data set [4] concerns rat bleomycin model. Description: rat bleomycin model of lung fibrosis. The format is in vivo. To be noted: 60 mg/kg daily oral. The gist of the method: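 Male CD rats, 6–8 weeks old, given intratracheal bleomycin sulphate 0.9 U/kg or saline 1 mL/kg under isoflurane on day 0. Test compound 60 mg/kg, or water vehicle, by daily oral gavage on days 0–13. Day 14: Giemsa-stained lung sections counted for MCs per lung area. H&E and Masson's trichrome images analysed for parenchymal tissue density (HDFm). Collagen proportion by trichrome image analysis, 5 sections/animal. n=5–9/group; Kruskal-Wallis.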

For data set [5] the following is noted: read-out: maximum plasma concentration achieved at steady state (cmax); 150 mg twice daily dosing; cited from earlier work.
The test system of data set [6] is normal human lung fibroblasts (NHLFs). Description: bFGF-induced fibroblast proliferation. It counts as cell-based. The note with it: 100pM bFGF, 48 hours. The procedure, abridged: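 Normal human lung fibroblasts stimulated 48 h with recombinant human bFGF (100pM) plus test compound or DMSO vehicle. Proliferation measured by 3H-thymidine incorporation (counts per minute). Mean (SE) of three separate experiments.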

The test system of data set [7] is cord blood-derived mast cells (CBMCs). The experiment in a line: recombinant SCF-mediated CBMC survival. The format is cell-based, human. The note with it: 4 nM rhSCF, 7 days. The procedure, abridged: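 Cord blood–derived MCs, differentiated from CD133+ precursors, cultured 7 days with 4 nM rhSCF plus test compound or DMSO vehicle. Then stained with viability dye and anti-ckit APC; viable ckit-positive MCs in a fixed volume counted by flow cytometry and compared with control. Mean (SE) of three separate experiments.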

Sequence of ckit (P10721 26-976): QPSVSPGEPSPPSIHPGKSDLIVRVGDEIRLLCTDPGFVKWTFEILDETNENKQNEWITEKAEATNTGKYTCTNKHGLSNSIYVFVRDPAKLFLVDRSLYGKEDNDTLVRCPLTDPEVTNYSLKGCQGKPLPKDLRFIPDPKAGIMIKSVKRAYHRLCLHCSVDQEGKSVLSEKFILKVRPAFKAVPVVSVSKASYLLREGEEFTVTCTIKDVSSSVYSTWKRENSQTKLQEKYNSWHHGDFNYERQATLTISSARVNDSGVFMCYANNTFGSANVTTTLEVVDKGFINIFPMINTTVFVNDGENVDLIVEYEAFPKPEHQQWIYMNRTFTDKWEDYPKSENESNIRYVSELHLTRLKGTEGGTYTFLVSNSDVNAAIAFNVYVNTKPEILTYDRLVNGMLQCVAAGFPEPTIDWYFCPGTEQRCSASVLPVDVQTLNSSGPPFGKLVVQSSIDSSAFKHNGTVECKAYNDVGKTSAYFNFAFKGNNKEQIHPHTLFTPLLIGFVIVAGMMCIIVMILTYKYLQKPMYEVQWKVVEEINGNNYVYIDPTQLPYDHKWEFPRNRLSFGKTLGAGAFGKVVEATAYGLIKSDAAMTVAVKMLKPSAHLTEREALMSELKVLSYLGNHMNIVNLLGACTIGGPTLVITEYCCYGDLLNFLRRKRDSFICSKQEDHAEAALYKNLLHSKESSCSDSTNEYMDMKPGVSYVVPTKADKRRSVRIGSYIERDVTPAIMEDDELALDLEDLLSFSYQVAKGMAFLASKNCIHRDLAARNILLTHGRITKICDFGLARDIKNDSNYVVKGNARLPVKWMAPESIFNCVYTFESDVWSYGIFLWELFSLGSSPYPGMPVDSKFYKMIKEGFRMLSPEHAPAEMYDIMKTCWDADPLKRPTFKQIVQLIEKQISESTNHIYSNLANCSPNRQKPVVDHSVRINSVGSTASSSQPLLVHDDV

As to `COC(=O)c1ccc2c(c1)NC(=O)/C2=C(\Nc1ccc(N(C)C(=O)CN2CCN(C)CC2)cc1)c1ccccc1` [nintedanib], the “effect on fibroblast-mediated MC survival (in words)” value in data set [1] was “inhibited survival”. For the same molecule, the “extent of inhibition of ckit phosphorylation (in words)” value in data set [2] was “fully inhibited”. In addition, the 50% inhibitory concentration (IC50) in data set [3] came out at 12.2 nM. Further, the “effect on bleomycin-induced increase in lung MCs (number per area lung)” value in data set [4] (day 0-13, read-out day 14, 60 mg/kg) is recorded as “ablated; also recorded: inhibited”. For the same molecule, in data set [4] (day 14), the “effect on collagen (col1a1) mRNA expression in lung” value was “no significant effect” and the “effect on fibronectin (fn1) mRNA expression in lung” value is recorded as “no significant effect”. Further, in data set [4] (day 14, 60 mg/kg), the “effect on collagen content by Masson's trichrome (MTC)” value is recorded as “trend towards decreased collagen; also recorded: not statistically significant”; the “effect on histamine levels in lung homogenates” value was “reduction in the levels of histamine in lung homogenates, although this did not reach statistical significance”; the “effect on lung hydroxyproline levels” value was “no significant effect”. Also, the “effect on high tissue density frequency (HDFm) in lung parenchyma” value in data set [4] (day 14, vs bleomycin vehicle control, 60 mg/kg) was “significantly decreased; also recorded: inhibited”. The Cmax in data set [5] was 70 nM.

As for `Cc1ccc(=O)n(-c2ccccc2)c1` [pirfenidone], the “effect on bFGF-mediated fibroblast proliferation (in words)” value in data set [6] was “no impact”. The “effect on rhSCF-mediated MC survival (in words)” value in data set [7] is “no impact”.

The values are drawn from paper PMC7476277 (Thorax, 2020).
